Test results: ChEMBL document CHEMBL3102734, “Inhibition of LOX by flavonoids: a structure-activity relationship study” (Eur J Med Chem, 2014)
Activity calls are given as the source filed them. The rule behind the calls is not given here.

Tests used:
[1] = molecular target: T1, Seed linoleate 13S-lipoxygenase-1 (Glycine max, UniProt P08170); assay: Uncompetitive inhibition of soybean LOX-1 using linoleic acid as substrate preincubated for 5 mins followed by substrate addition by Lineweaver-Burk plot analysis
T1 sequence (P08170 whole entry): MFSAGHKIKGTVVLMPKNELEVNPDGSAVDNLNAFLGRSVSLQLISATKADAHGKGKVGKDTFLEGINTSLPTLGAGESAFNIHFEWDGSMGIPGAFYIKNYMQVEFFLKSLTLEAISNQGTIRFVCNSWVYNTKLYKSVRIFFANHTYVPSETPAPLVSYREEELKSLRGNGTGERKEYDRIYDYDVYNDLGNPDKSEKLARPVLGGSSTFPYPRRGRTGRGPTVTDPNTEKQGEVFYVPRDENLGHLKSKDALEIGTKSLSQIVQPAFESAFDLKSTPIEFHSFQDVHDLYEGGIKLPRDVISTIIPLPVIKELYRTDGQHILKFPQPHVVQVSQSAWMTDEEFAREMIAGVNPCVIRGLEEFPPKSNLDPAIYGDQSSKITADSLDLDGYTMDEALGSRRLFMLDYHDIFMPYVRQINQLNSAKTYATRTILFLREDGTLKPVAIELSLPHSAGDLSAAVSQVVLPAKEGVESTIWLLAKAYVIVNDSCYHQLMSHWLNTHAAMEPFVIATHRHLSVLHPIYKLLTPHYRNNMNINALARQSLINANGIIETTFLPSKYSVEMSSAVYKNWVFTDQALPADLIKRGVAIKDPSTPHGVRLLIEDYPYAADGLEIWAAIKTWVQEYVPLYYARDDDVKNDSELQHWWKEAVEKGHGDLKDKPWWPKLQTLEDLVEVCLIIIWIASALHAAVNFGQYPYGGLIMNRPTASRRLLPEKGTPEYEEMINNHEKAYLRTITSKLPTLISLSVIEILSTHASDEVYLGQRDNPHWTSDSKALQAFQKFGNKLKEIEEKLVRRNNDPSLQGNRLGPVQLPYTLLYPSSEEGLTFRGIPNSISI
How it was run: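 Soybean LOX-1 (supplied lyophilized) kinetic assay. Enzyme pre-incubated with inhibitor 5 min, then linoleic acid added. Readings every 30 s for 10 min; rate taken as the 0–3 min slope. Three inhibitor concentrations tested against three substrate concentrations. Inhibition type assigned by nonlinear Michaelis–Menten fitting and Lineweaver–Burk plots. At least four experiments, each in triplicate.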

[2] = molecular target: T2, Polyunsaturated fatty acid 5-lipoxygenase (Homo sapiens, UniProt P09917); assay: Inhibition of 5-LOX-mediated LTB4 production in human neutrophils using arachidonic acid as substrate preincubated for 10 mins followed by substrate addition measured after 8 mins by enzyme immunoassay
T2 sequence (P09917 whole entry): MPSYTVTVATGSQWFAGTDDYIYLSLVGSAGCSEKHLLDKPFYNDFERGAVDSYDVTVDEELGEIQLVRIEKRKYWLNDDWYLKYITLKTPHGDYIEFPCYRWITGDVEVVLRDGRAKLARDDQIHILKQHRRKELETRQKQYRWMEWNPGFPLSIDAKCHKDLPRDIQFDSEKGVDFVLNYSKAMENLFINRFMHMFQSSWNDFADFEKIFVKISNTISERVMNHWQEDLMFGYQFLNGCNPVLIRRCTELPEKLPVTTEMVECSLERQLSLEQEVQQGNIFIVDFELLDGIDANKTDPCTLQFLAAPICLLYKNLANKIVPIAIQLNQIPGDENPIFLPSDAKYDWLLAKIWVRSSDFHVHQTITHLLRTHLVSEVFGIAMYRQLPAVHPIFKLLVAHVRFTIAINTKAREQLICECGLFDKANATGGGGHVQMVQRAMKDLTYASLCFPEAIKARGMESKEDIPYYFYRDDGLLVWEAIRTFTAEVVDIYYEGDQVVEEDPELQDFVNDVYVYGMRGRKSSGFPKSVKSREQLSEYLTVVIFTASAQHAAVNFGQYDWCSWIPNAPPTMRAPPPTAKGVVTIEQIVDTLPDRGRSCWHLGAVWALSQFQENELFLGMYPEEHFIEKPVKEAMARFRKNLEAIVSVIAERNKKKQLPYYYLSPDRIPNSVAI
How it was run: (§1)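 Isolated human neutrophils held in HBSS on ice; viability checked by trypan blue. Flavonoids (0.15–40 μM) pre-incubated 10 min, then A23187 (5 μM) plus arachidonic acid (10 μg/mL) added for 8 min. Stopped with cold methanol and centrifuged 13,000 g, 1 min, 4 °C. LTB4 measured by EIA and expressed as % inhibition of control. NDGA (1 μM) positive control. At least three experiments.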

[3] = molecular target: T3, Seed linoleate 13S-lipoxygenase-1 (Glycine max) (UniProt P08170); assay: Binding affinity to soybean LOX-1 at 1248 uM by STD-[1H] NMR spectroscopic analysis
T3 sequence (whole entry): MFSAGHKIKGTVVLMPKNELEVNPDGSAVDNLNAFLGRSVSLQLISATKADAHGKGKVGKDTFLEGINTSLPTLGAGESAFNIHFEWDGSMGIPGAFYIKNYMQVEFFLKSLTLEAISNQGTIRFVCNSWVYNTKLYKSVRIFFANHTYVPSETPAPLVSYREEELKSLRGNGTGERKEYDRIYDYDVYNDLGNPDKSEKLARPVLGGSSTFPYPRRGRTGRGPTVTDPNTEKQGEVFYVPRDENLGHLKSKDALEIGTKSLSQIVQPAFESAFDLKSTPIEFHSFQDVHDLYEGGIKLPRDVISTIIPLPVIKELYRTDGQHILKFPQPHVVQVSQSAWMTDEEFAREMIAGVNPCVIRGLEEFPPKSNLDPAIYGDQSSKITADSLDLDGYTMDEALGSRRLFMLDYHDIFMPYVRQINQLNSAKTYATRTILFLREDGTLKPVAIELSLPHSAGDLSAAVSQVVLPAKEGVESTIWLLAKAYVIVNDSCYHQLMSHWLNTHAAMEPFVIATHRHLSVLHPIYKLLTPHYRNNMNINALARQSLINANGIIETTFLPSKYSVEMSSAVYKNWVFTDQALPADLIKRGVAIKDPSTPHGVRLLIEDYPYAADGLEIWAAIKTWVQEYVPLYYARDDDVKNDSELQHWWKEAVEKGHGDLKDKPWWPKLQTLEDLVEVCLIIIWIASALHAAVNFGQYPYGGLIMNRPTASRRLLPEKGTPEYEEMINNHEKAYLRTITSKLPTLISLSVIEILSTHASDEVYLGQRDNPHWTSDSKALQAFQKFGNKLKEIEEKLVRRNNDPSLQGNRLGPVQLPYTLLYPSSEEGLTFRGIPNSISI
How it was run: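 STD-1H NMR at 37 °C, 600 MHz, cryoprobe. Lyophilized soybean LOX-1 in Tris buffer (20 mM Tris, 7 mM (NH4)2SO4, 3.5 mM MgCl2, 0.3 mM DTT in D2O, pH 9.0). Ligand added from a 16.6 mM DMSO-d6 stock. Final concentrations: LOX 4 μM, ligand 1248 μM, ratio 300:1. On-resonance saturation at 1.0 ppm; off-resonance reference at 20000 Hz.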

[4] = molecular target: T4, Polyunsaturated fatty acid 5-lipoxygenase (Homo sapiens) (UniProt P09917); assay: Inhibition of 5-LOX-mediated LTB4 production in human neutrophils using arachidonic acid as substrate at 40 uM preincubated for 10 mins followed by substrate addition measured after 8 mins by enzyme immunoassay relative to control
T4 sequence (whole entry): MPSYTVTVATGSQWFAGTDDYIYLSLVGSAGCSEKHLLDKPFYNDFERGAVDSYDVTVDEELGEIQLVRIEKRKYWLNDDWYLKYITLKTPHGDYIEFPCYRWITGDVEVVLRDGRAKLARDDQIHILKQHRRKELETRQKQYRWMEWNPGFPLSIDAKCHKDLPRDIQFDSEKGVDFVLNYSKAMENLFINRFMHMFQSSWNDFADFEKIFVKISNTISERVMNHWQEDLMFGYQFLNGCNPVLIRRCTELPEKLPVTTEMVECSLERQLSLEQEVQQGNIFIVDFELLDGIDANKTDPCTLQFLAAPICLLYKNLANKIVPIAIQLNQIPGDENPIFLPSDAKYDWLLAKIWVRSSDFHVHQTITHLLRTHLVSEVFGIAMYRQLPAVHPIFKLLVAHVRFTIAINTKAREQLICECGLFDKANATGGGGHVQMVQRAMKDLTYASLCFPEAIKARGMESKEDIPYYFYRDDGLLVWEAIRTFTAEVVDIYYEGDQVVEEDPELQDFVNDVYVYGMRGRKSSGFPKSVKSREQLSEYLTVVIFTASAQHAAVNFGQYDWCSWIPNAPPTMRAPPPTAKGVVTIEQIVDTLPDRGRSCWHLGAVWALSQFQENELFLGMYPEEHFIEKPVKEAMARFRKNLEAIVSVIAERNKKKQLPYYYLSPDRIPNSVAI
How it was run: as §1, with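 “blue. Cells at 3.5×10^6 cells/mL equilibrated 10 min at 37 °C.” for “blue.”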

Ki [1] [µM] | IC50 [2] [µM] | Activity [3] | inhibition [4] [%] | SMILES
18 | 2.9 | Active | – | O=c1cc(-c2ccc(O)c(O)c2)oc2cccc(O)c12
– | – | – | 19.9 | O=C1c2c(O)cc(O)cc2O[C@H](c2ccc(O)c(O)c2)[C@H]1O
– | – | – | < 50 | COc1ccc(-c2cc(=O)c3c(O)cc(O)cc3o2)cc1OC
